E coli WT exp: growth inhibitors of wild-type E. coli, primary screen, strain BW25113, expanded library, OD600; OD600 absorbance; growth inhibition, % at 100 µM; hit rate 0.15% among 98,000;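 active = growth inhibition above about 50% at one test dose, limit read from the data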;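 note: growth measured after 20 h incubation at 37 °C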
M1 antagonist: antagonists of rat M1 muscarinic receptor; hit rate 3.4% among 64,000; AID 628, 2007; B-score at 10 µM; CHO-M1 cells, Fluo-4 calcium, ACh EC80 antagonist mode; stronger effect = lower value; Muscarinic acetylcholine receptor M1 (Rattus norvegicus), P08482;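 active = calcium fluorescence response, raw or row-and-column corrected B-score, differing from the plate sample mean either way at a set confidence level, mostly lower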
Target sequence (P08482 whole entry, looked up): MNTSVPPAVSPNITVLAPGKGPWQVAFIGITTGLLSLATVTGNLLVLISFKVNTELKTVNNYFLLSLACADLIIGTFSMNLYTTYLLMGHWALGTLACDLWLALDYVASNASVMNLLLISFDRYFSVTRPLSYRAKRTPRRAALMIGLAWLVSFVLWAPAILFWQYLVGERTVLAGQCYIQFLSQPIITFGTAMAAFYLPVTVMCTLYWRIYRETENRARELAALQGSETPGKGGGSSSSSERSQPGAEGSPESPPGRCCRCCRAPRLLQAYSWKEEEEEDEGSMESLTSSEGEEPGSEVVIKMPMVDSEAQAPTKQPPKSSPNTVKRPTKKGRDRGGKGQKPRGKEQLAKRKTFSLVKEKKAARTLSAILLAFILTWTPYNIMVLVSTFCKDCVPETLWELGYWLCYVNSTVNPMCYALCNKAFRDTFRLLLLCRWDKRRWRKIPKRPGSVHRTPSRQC
tolC growth inh: growth inhibitors of E. coli tolC mutant, primary screen, strain BW25113 ΔtolC::kan, 384-well; OD615; growth inhibition, % at 10 µM (by protocol); hit rate 2.2% among 65,000;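 active = growth inhibition at or above a cutoff equal to the mean over every tested compound plus 3 SD, cut at about 60% in these data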;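 note: growth measured after 20 h incubation at 37 °C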
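Material: E. coli BW25113 ΔtolC::kan, tolC deletion mutant strain. Measure: percent growth inhibition. Schedule: 37 °C, 20 h exposure. Doses: single-point testing at 10 µM. Signal: A615 absorbance measurement. Buffer or medium: kanamycin-containing LB broth (50 µg/mL).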
AP complement: alternative complement pathway inhibitors, primary screen, biochemical, ELISA, human serum, orthogonally pooled compounds; LPS-coated ELISA, C3 deposition; tested in compound mixtures; AID 1235, 2008; inhibition, % at 5 µM; hit rate 0.08% among 62,000;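 active = inhibition above 30% in each of the two pooled mixtures holding the compound, so the lower value exceeds 30%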;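 note: 0% = serum in Mg-EGTA without compound and 100% = EDTA serum blank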
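Medium: diluted human serum in Mg2+-EGTA GVB++. Assay system: human serum complement alternative pathway, C3 deposition onto LPS. Also added: Plate-bound LPS. Technique: Anti-C3 ELISA, OD 450 nm. Measure: percent inhibition. Incubation: 1 h at 37 °C. Dosing: 5 µM each compound, pools of ten, 50 µM per pool.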
M1 agonist: M1 muscarinic receptor agonists, primary screen, CHO-M1 cells, Fluo-4 calcium, agonist mode; Muscarinic acetylcholine receptor M1; Fluo-4 calcium fluorescence; stronger effect = higher value; B-score at 10 µM; hit rate 3% among 64,000; AID 626, 2007;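 active = fluorescence rise, raw or as B-score row- and column-corrected plate score, outside the 99.7% band of its plate's samples, either direction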
WNV NS2B-NS3 inh: inhibitors of WNV NS2B-NS3 protease, primary screen, biochemical, fluorogenic substrate. Genome polyprotein (West Nile virus), P06935. fluorogenic substrate Ex360/Em465; stronger effect = lower value. z-score (concentration not given with the values). hit rate 0.18% among 65,000. AID 577, 2007; in the data active = z-score below about -3
M1 agonist conf: rat M1 muscarinic receptor agonists, confirmation, CHO-M1 cells, Fluo-4 calcium, duplicate retest | Fluo-4 calcium fluorescence, agonist mode; actives lie on both sides | shares compounds with M1 agonist | hit rate 19% among 1,700 | fluorescence change (max-min) at 10 µM | AID 1488, 2009;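 active = fluorescence change differs from the solvent-only DMSO control mean at a set confidence level in both duplicate runs; inconclusive = differs from solvent-only control mean in just one of two runs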;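 note: an EC20 dose of acetylcholine follows compound addition during the same imaging run; raw fluorescence intensity difference in instrument units with no normalization to controls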
M4 ag counter: agonist activity at rat M4 receptor, confirmation, counter-screen for M1 allosteric modulator project, cell-based, agonist mode. AID 1741, 2009. CHO M4/Gqi5 cells, Fluo-4 calcium fluorescence; actives lie on both sides. shares compounds with M1 agonist. fluorescence change (max-min) at 10 µM. hit rate 9% among 1,700;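 active = fluorescence change differing from the plate's solvent-only control wells at 99.7% confidence in both duplicates, whether higher or lower; inconclusive = differs from solvent controls in only one of two duplicates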
* hit, by the source's call; ? = inconclusive; / = no result given. Compounds with a hit are over-represented: about 5.2% of the library has one in this group of screens.

SMILES	E coli WT exp	M1 antagonist	tolC growth inh	AP complement	M1 agonist	WNV NS2B-NS3 inh	M1 agonist conf	M4 ag counter
Cn1c(Cn2nnc3ccccc32)nnc1SCC(N)=O	2.0	0.37	-16.2	12.8	0.148	-0.49	/	/
CC(C)CCn1c(SCC(=O)OCn2nnc3ccccc3c2=O)nc2ccccc2c1=O	-2.0	-0.0438	13.5	12.6	3.67*	-0.7	-10.7	-38.7
CN1CC=C2C(C#N)=C(N)C(C#N)(C#N)C(c3cccc(Cl)c3Cl)C2C1 (stereo not given)	1.0	0.681	16.0	-5.9	64.1*	0.88	243*	236*
CCOC(=O)C1CCN(C(c2cc3c(C)ccc(C)c3[nH]c2=O)c2nnnn2C2CCCCC2)CC1 (stereo not given)	-7.0	0.0963	35.2	-5.4	2.58*	0.62	-32.6*	-57.2
COc1ccc(Oc2cc(C(F)(F)F)cnc2C(N)=O)cc1	-11.0	/	/	/	/	/	/	/
COc1ccccc1C(=O)Oc1cc(N)n(S(=O)(=O)c2ccc(C)cc2)n1	-2.0	0.332	-9.8	9.5	-0.823	-2.09	/	/
CCOC(=O)c1ccc(Cn2c(-c3ccccc3)nnc2-c2ccccc2)o1	-10.0	-0.292	57.0	-3.3	0.605	0.45	/	/
Cc1ccc(C)c2[nH]c(=O)c(CN(Cc3ccco3)C(=O)Nc3ccccc3)cc12	-9.0	-0.37	18.4	7.2	5.24*	0.53	-13.1	-46.8
COC(=O)c1ccc(OCC2c3cc(OC)c(OC)cc3CCN2C(=O)C2CC2)cc1 (stereo not given)	-1.0	-0.0995	25.9	11.6	8.67*	-0.16	-32.2*	-47.3
Cc1cccc(NC(=S)NNC(=O)CC(C)O)c1C (stereo not given)	-1.0	/	/	/	/	/	/	/
CCOC(=O)N1CCN(C(=O)C2CCN(C(=O)c3cc4sccc4n3CC)CC2)CC1	6.0	-0.366	-15.2	17.2	3.84*	0.61	-2.72	-10.3
Cc1nnc(SCC(=O)Nc2ccccc2)[nH]c1=O	-3.0	/	/	/	/	/	/	/
CCC(=O)N1CCc2cc(Br)cc(S(=O)(=O)NCC3CCCN3CC)c21 (stereo not given)	-3.0	0.278	-10.8	4.6	-0.197	-0.16	/	/
CC1N=C2c3ccccc3N=C(SCc3cc(=O)n4ccccc4n3)N2C1=O (stereo not given)	/	-2.85	-3.6	21.2	0.0595	-0.21	/	/
Cn1cc(CNC(=O)C2c3ccccc3Oc3ccccc32)cn1	-1.0	2.26	-19.4	6.4	-0.868	0.78	/	/
COc1ccc(C)cc1-n1nnnc1SCc1cc(=O)n2cc(C)ccc2n1	-1.0	-1.88	4.7	2.8	5.22*	-0.99	-18.1	-35
Clc1nc2sccn2c1/C=N/n1cnc2ccccc21	5.0	-0.8	3.6	-3.8	8.39*	-0.01	-9.23	-46.2
CC(C)(C)NC(=O)c1cc(F)c(F)cc1Cl	4.0	/	/	/	/	/	/	/
Cc1ccc2c(COn3nnc4ccc(S(=O)(=O)N(C)C)cc43)cc(=O)oc2c1C	-8.0	-0.0188	10.2	6.9	20.8*	0.35	-10.3	-29.5
CC(C)[C@H](NC(=O)[C@@H]1CSCN1C(=O)OC(C)(C)C)C(=O)NCC1CCC(C(=O)O)CC1 (stereo not given in full)	-3.0	1.01	-18.0	22.5	1.84*	0.45	-4.43	?
O=C(CCC(=O)NNC(=O)Nc1ccc(Cl)cc1)NCc1ccccc1	1.0	/	/	/	/	/	/	/
N#C/C(=C/c1ccc(N2CCCCCC2)o1)c1ccc(F)cc1	-15.0	0.871	34.6	17.3	31.3*	0.05	-2.84	?
COc1ccc(Cl)cc1NC(=O)CN1CCC(n2nnc3cc(F)ccc32)CC1	-8.0	-0.193	-11.8	14.2	-1.08	-1.27	/	/
O=C(Cn1cnc2scc(-c3ccccc3)c2c1=O)N1CCOCC1	3.0	0.233	-4.8	7.5	-0.336	-0.08	/	/
CC1(C)CC(=O)C(C=NCCCN2CCOCC2)=C(O)C1	3.0	0.922	2.8	-1.2	0.643	0.01	/	/
Cc1nc2ccccc2n1S(=O)(=O)c1ccc(S(=O)(=O)N2CCCCCC2)cc1	3.0	1.91	-23.0	15.8	-1.14	0.88	/	/
